Published values pooled from the literature.
Compare with care: the assays were run in different laboratories.
Read-out: metabolic stability

| SMILES | test system | conditions | quantity | value |
| --- | --- | --- | --- | --- |
| Cc1nc2c(=O)n(C)c(=O)nc-2n(C)n1 | human, liver microsomes | – | microsomal CLint | < 7.4 µL/min/mg |
| Cc1cc(C)nc(Nc2ncc(C(=O)NCCc3c(C)[nH]c4ccccc34)cn2)c1 | human, liver microsomes | 1 µM | microsomal CLint | 25 µL/min/mg |
| NCCc1c[nH]c2ccc(O)cc12 | human, hepatocytes | 5 µM | hepatocyte CLint | 38.6 µL/min/10⁶ cells |
| Cc1nonc1Cn1nnc2c(N3CC[C@H](O)C3)nc(C(C)(C)C)nc21 | human, hepatocytes | – | hepatocyte CLint | 8.1 µL/min/10⁶ cells |
| C[C@H](C(=O)N[C@H]1COc2ccccc2[C@@H]1S(C)(=O)=O)c1ccc(F)cc1 | human, liver microsomes | 1 µM, 1 h | microsomal CLint | 3 µL/min/mg |
| CN(C)CCc1c[nH]c2ccccc12 | human, hepatocytes | 0.6 µM | hepatocyte CLint | 19.4 µL/min/10⁶ cells |
| C#Cc1ccc2c(c1)C(c1ccccn1)=NCc1c(-c3cnco3)ncn1-2 | human, liver microsomes | – | microsomal CLint | 0.046 µL/min/mg |
| CN1CCN(Cc2ccc(NC(=O)c3cncc(C#Cc4cnc(N)c5ncccc45)c3)cc2C(F)(F)F)CC1 | human, liver microsomes | – | microsomal CLint | 3.6 µL/min/mg |
| Cc1ccc(F)c2cc(C(=O)N[C@@H]3CCC[C@H](N4CC[C@H](N(C)S(C)(=O)=O)C4)C3)[nH]c12 | human, hepatocytes | 0.5 µM, 2 h | scaled CLint | 51 mL/min/kg |
| COC(=O)N[C@H](C(=O)NN(CC[C@@]1(Cc2ccccc2)C(=O)N([C@H]2c3ccccc3C[C@H]2O)C[C@@H]1O)Cc1ccc(Br)cc1)C(C)(C)C | human, liver microsomes | 1 µM, pH 7.35 | microsomal CLint | > 300 µL/min/mg |
| Cc1ncc2n1-c1ccc(Cl)cc1C(c1ccccc1F)=NC2 | human, liver microsomes | 1 µM | microsomal CLint | > 250 µL/min/mg |
| CCCCCn1nc(C(=O)Nc2cccc3ccccc23)c2ccccc21 | male human, liver microsomes | 1 µM, pH 7.4 | microsomal CLint | 410 µL/min/mg |
| Cc1nc([C@@](C)(CC2CC2)NC(=O)c2cc(OCC(F)(F)F)c(C3CC3)cn2)no1 | human, hepatocytes | – | hepatocyte CLint | 17 µL/min/10⁶ cells |
| CCCCCn1cc(C(=O)Nc2cccc3ccccc23)c2ccccc21 | male human, liver microsomes | 1 µM, pH 7.4 | microsomal CLint | 300 µL/min/mg |
| C[C@H]1CN(Cc2ccc(C(F)(F)F)cc2N2CCOCC2)CCN1C(=O)n1ccc(S(=O)(=O)N(C)C)n1 | human, liver microsomes | – | microsomal CLint | 480 µL/min/mg |
